Data published in article PMC8502542 (International Journal of Nanomedicine, 2021).

Assays:
MIA PaCa-2 cell line = assay: MTT cytotoxicity and combination index; assay type: cell-based, human; settings: MIA PaCa-2, MTT, 72 hours
Procedure, shortened: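 MIA PaCa-2 (ATCC) seeded at 3×10^3 cells/well and grown 24 h at 37°C, 5% CO2. Exposed 72 h to test compound (DMSO solution, solvent-based, or albumin nanoparticle form) at 0.01, 0.1, 1, 5, 10, 50, 100 and 1000 ng/mL. MTT (0.5 mg/mL) added for 2 h, formazan dissolved in DMSO, A550 read. Survival expressed as % of control wells.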

[1] = plasma, after administration; cited from earlier work

SMILES: CC(=O)O[C@H]1C(=O)[C@@]2(C)[C@H]([C@H](OC(=O)c3ccccc3)[C@]3(O)C[C@H](OC(=O)[C@H](O)[C@@H](NC(=O)c4ccccc4)c4ccccc4)C(C)=C1C3(C)C)[C@]1(OC(C)=O)CO[C@@H]1C[C@@H]2O [PTXfree, paclitaxel]
- IC50, weight ratio CFZ:PTX 0: 1 (MIA PaCa-2 cell line; PTX form alone): 0.44 ng/mL

SMILES: CC(C)C[C@H](NC(=O)[C@H](CCc1ccccc1)NC(=O)CN1CCOCC1)C(=O)N[C@@H](Cc1ccccc1)C(=O)N[C@@H](CC(C)C)C(=O)[C@@]1(C)CO1 [CFZfree, carfilzomib]
- IC50, weight ratio CFZ:PTX 1: 0 (MIA PaCa-2 cell line; CFZ form alone): 8.90 ng/mL
- initial half-life (T1/2,initial) [1]: < 20 min
